Calls of active or inactive are those of the source. No cut-off for these calls is given here. Some results are limits rather than exact numbers.

Test [1] concerns the target T1, Phospholipase A2, membrane associated (Homo sapiens) (UniProt P14555).
T1 sequence (whole entry): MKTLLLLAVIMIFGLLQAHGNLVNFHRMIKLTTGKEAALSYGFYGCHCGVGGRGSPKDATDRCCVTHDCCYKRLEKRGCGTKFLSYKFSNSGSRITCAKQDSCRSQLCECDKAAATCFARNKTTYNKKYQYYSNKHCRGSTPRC
Description: Inhibition of sPLA2-IIA (unknown origin)-integrin alphaVbeta3 interaction in human K562 cells pretreated for 30 mins to immobilized sPLA2 before adding cells by phosphatase assay relative to BSA. Format: cell-based. The essentials:
(§1)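 Wells coated with sPLA2-IIA and blocked with BSA were preincubated with compound (10 to 500 μM) for 30 min. Integrin αvβ3-transfected K562 erythroleukemia cells were then added for 1 h at 37 °C, and bound cells were quantified by phosphatase assay. IC50 and maximum inhibition were derived from dose-response experiments.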

Test [2] addresses T2, Phospholipase A2, membrane associated (Homo sapiens, UniProt P14555).
T2 sequence (P14555 whole entry): T1 sequence (whole entry)
As to the kind of experiment: Inhibition of sPLA2-IIA (unknown origin)-integrin alphaVbeta3 interaction in human K562 cells pretreated for 30 mins to immobilized sPLA2 before adding cells by phosphatase assay. Format: cell-based. In outline:
as §1

Test [3] has as its target T3, Disintegrin and metalloproteinase domain-containing protein 15 (Homo sapiens) (UniProt Q13444).
T3 sequence (whole entry): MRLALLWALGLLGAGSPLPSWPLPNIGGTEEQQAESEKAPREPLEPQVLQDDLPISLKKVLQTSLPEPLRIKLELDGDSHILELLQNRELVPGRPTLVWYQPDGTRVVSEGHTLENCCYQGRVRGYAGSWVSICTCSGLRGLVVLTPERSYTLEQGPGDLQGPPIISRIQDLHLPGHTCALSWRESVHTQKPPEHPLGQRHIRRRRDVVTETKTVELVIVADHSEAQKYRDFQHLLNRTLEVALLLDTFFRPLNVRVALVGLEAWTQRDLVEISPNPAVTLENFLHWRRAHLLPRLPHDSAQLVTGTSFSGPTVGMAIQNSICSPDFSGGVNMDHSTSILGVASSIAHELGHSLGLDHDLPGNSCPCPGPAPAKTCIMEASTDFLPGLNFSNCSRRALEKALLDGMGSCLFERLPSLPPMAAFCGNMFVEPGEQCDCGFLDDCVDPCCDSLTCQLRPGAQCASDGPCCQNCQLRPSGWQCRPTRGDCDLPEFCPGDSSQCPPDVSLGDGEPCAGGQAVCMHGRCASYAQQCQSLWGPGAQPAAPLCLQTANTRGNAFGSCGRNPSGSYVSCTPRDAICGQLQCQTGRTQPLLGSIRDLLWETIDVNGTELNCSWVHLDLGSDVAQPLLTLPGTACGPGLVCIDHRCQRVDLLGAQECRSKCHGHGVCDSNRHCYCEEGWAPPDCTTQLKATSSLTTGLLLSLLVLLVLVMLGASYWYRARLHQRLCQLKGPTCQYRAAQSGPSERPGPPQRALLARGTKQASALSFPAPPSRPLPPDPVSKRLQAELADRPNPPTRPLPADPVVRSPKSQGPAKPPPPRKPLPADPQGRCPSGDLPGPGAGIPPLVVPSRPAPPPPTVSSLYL
As to the kind of experiment: Inhibition of ADAM15 (unknown origin)-integrin alphaVbeta3 interaction in human K562 cells pretreated at 200 uM for 30 mins to immobilized sPLA2 before adding cells by phosphatase assay. Format: cell-based. The essentials:
(§2)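 Specificity adhesion assay using αvβ3-transfected K562 cells. Wells were coated with either ADAM15 or sPLA2-IIA and blocked with BSA. Compound was used at 200 μM. Adherent cells were quantified by phosphatase assay. Means ± S.E., n=3.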

Test [4] deals with T1, Phospholipase A2, membrane associated (Homo sapiens). Description: Inhibition of sPLA2-IIA (unknown origin)-integrin alphaVbeta3 interaction in human K562 cells pretreated at 200 uM for 30 mins to immobilized sPLA2 before adding cells by phosphatase assay. Format: cell-based. In outline:
as §2

Test [5] relates to U-937. As to the kind of experiment: Inhibition of sPLA2-IIA (unknown origin)-induced migration of human U937 cells after 20 hrs by chemotaxis assay.
Test [6] deals with U-937. Description: Inhibition of sPLA2-IIA R47E/R100E mutant (unknown origin)-induced migration of human U937 cells after 20 hrs by chemotaxis assay. It counts as cell-based.
The target in test [7] is T1, Phospholipase A2, membrane associated (Homo sapiens). Description: Inhibition of sPLA2-IIA (unknown origin)-induced migration of human U937 cells after 20 hrs by chemotaxis assay. Conditions: U-937. Format: cell-based. In outline:
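Modified Boyden chamber (Transwell) chemotaxis assay. The lower chamber held sPLA2-IIA (40 ng/ml) with compound (4 to 16 μM), and U937 monocytic cells were placed in the upper chamber for 20 h at 37 °C. Migrated cells were counted. Means ± SE, n=4.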

For the molecule `Cc1nc(NC(=O)c2ccccc2)sc1-c1cc(C(=O)O)[nH]n1`, the Imax entry in test [1] is “inactive”. `CC[C@H](C)[C@H](NC(=O)[C@@H](CC(=O)O)NC(=O)[C@H](Cc1c[nH]c2ccccc12)NC(=O)[C@H](C)N)C(=O)O`: the Imax result in test [1] is “inactive”.

In the case of `Cc1nc(NC(=O)c2ccccc2)sc1-c1cc(C(=O)N[C@@H](C)C(=O)N[C@@H](Cc2c[nH]c3ccccc23)C(=O)N[C@H](CC(=O)O)C(=O)O)[nH]n1`, the Imax result in test [1] was “inactive”. In the case of `Cc1nc(NC(=O)c2ccccc2)sc1-c1cc(C(=O)NCC(=O)N[C@H](CCCN=C(N)N)C(=O)NCC(=O)O)[nH]n1`, in test [2], the IC50 (commonly the concentration at which inhibition is half-maximal) amounted to 217 µM. For `Cc1nc(NC(=O)c2ccccc2)sc1-c1cc(C(=O)NCC(=O)N[C@H](CCCNC(=N)N)C(=O)O)[nH]n1`, the Imax in test [1] is 77%.

As for `Cc1nc(NC(=O)c2ccccc2)sc1-c1cc(C(=O)NCC(=O)N[C@H](CCCNC(=N)N)C(=O)NCC(=O)N[C@H](CC(=O)O)C(=O)O)[nH]n1`, the Imax in test [1] was 87%. Same read-out and setting: for `Cc1nc(NC(=O)c2ccccc2)sc1-c1cc(C(=O)NCC(=O)N[C@H](CCCNC(=N)N)C(=O)NCC(=O)O)[nH]n1` the value was 81%.

Regarding `Cc1nc(NC(=O)c2ccccc2)sc1-c1cc(C(=O)NCC(=O)N[C@H](CCCNC(=N)N)C(=O)NCC(=O)N[C@H](CC(=O)O)C(=O)N[C@H](CC(=O)O)C(=O)N[C@H](CC(=O)O)C(=O)O)[nH]n1`, the inhibition result (in test [3]; in the test with U-937 [5]) was “inactive” each time. Moreover, in test [4], the inhibition entry was “Active”. For the same molecule, the Imax in test [1] was determined as 93%.

Regarding `Cc1nc(NC(=O)c2ccccc2)sc1-c1cc(C(=O)NCC(=O)N[C@H](CCCN=C(N)N)C(=O)O)[nH]n1`, the IC50 in test [2] is 262 µM. Still for that read-out and setting: the figure for `Cc1nc(NC(=O)c2ccccc2)sc1-c1cc(C(=O)NCC(=O)N[C@H](CCCN=C(N)N)C(=O)NCC(=O)N[C@H](CC(=O)O)C(=O)O)[nH]n1` is 155 µM. In the case of `CC(C)[C@H](NC(=O)[C@@H]1CCCN1C(=O)[C@@H](CC(N)=O)NC(=O)[C@@H](CCCNC(=N)N)NC(=O)[C@H](CCCCN)NC(=O)[C@H](Cc1c[nH]c2ccccc12)NC(=O)c1csc(-c2ccccn2)n1)C(=O)O`, the Imax in test [1] was below 30%. Consider `Cc1nc(NC(=O)c2ccccc2)sc1-c1cc(C(=O)NCC(=O)O)[nH]n1`, for which, in test [1], the Imax was 98%. On the same count and under the same terms, the entry for `Cc1nc(NC(=O)c2ccccc2)sc1-c1cc(C(=O)N[C@@H](C)C(=O)N[C@@H](Cc2c[nH]c3ccccc23)C(=O)O)[nH]n1` is “inactive”. Still for that read-out and setting: the entry for `Cc1nc(NC(=O)c2ccccc2)sc1-c1cc(C(=O)NCC(=O)N[C@H](CCCNC(=N)N)C(=O)NCC(=O)N[C@H](CC(=O)O)C(=O)N[C@H](CC(=O)O)C(=O)O)[nH]n1` is “inactive”. In the case of `C[C@H](NC(=O)[C@@H](CCCNC(=N)N)NC(=O)[C@@H](CC(N)=O)NC(=O)[C@@H](CCCNC(=N)N)NC(=O)[C@@H](Cc1ccccc1)NC(=O)c1ccc2nn3c(c2c1)OCc1cc(Cl)ccc1-3)C(=O)N[C@@H](Cc1ccc(O)cc1)C(=O)O`, the Imax in test [1] worked out at 71%. In addition, the IC50 in test [2] was determined as 85 µM. Consider `Cc1nc(NC(=O)c2ccccc2)sc1-c1cc(C(=O)N[C@@H](C)C(=O)O)[nH]n1`, for which the Imax result in test [1] is “inactive”. For `CC[C@H](C)[C@H](NC(=O)[C@@H](CC(=O)O)NC(=O)[C@H](Cc1c[nH]c2ccccc12)NC(=O)[C@H](C)NC(=O)c1cc(-c2sc(NC(=O)c3ccccc3)nc2C)n[nH]1)C(=O)O`, the inhibition result (in the test on U-937 [6]; in test [3]) was “inactive” throughout. Moreover, the inhibition entry in test [7] is “Dose-dependent effect”. Besides, the inhibition result in test [4] was “Active”. The Imax in test [1] was determined as 85%. In addition, in test [2], the IC50 was 20 µM. For the molecule `CC(C)[C@H](NC(=O)CC1NC(=O)NC1=O)C(=O)N[C@H](CC(N)=O)C(=O)N[C@@H](Cc1c[nH]c2ccccc12)C(=O)N1CCC[C@H]1C(=O)N[C@@H](CCC(N)=O)C(=O)N[C@@H](CCC(N)=O)C(=O)O` (stereo partly specified), the Imax in test [1] was below 30%. As for `Cc1nc(NC(=O)c2ccccc2)sc1-c1cc(C(=O)NCC(=O)N[C@H](CCCN=C(N)N)C(=O)NCC(=O)N[C@H](CC(=O)O)C(=O)N[C@H](CC(=O)O)C(=O)N[C@H](CC(=O)O)C(=O)O)[nH]n1`, the IC50 in test [2] turned out to be 71 µM. Regarding `N=C(N)NCCC[C@@H](NC(=O)c1csc(-c2ccccn2)n1)C(=O)N[C@@H](Cc1c[nH]c2ccccc12)C(=O)N[C@@H](CCC(=O)O)C(=O)N[C@H](Cc1ccccc1)C(=O)O`, in test [1], the Imax was below 30%.

Take `C[C@H](NC(=O)[C@H](CCCCN)NC(=O)[C@H](Cc1ccc(O)cc1)NC(=O)[C@H](Cc1cnc[nH]1)NC(=O)c1cnccn1)C(=O)N[C@H](CC(N)=O)C(=O)N[C@H](C(=O)O)[C@@H](C)O`: the Imax in test [1] is below 30%. Same read-out and setting: for `N=C(N)NCCC[C@@H](NC(=O)CN)C(=O)NCC(=O)N[C@H](CC(=O)O)C(=O)N[C@H](CC(=O)O)C(=O)N[C@H](CC(=O)O)C(=O)O` the value was “inactive”.

(Values after ChEMBL document CHEMBL2331538, “Identification of inhibitors against interaction between pro-inflammatory sPLA2-IIA protein and integrin αvβ3” (Bioorg Med Chem Lett, 2013).)
